Results published in ChEMBL document CHEMBL1122721, “Synthesis and antiarrhythmic activity of new 1-[1-[2-[3-(alkylamino)-2-hydroxypropoxy]phenyl]vinyl]-1 H-imidazoles and related compounds” (J Med Chem, 1984).

Tests used:
[1] = target: Adrenergic receptor beta (Cavia porcellus); experiment: Beta adrenergic receptor blocking activity measured by the chronotropic effect was determined 1 hr after pretreatment of the right atria in guinea pig
[2] = target: Adrenergic receptor beta (Cavia porcellus); experiment: Beta adrenergic receptor blocking activity measured by the inotropic effect was determined 1 hr after pretreament of the right atria in guinea pig
[3] = test system: Mus musculus; experiment: Compound was evaluated for ventricular extrasystole activity, 3 min before aconitine infusion, at a dose of 3 mg/kg, intravenously administered in mice; S=significant antiarrhythmic effect; type: functional, organism-based; parameters: dose 3 mg/kg; conditions: Heart
Summary of the method: (§1)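 Aconitine arrhythmia model in pentobarbital-anesthetized male mice (20-35 g). Test compound was given iv 3 min or po 30 min before continuous tail-vein infusion of aconitine (0.685 µg/min). Lead II ECG recorded; onset times of ventricular extrasystole (VES) and ventricular tachycardia (VT) were measured.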

[4] = test system: Mus musculus; experiment: Compound was evaluated for ventricular tachycardia activity in intravenously administered mice, 3 min before aconitine infusion, at a dose of 3 mg/kg; S=significant antiarrhythmic effect; type: functional, organism-based; parameters: dose 3 mg/kg; conditions: Heart
Summary of the method: as §1

[5] = species on record: Cavia porcellus; experiment: Maximal follow rate showing the contractile frequencies of atria to electrical stimulation 10 min after incubation with right atria of guinea pig.; type: functional
Summary of the method: (§2)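 Isolated right atria driven by electrical stimulation (Dawes' method). Maximal follow rate, the highest contractile frequency the atria follow, measured as an index of refractory period 10 min after incubation with compound.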

[6] = test system: Mus musculus; experiment: Compound was evaluated for ventricular extrasystole, 30 min before aconitine infusion, at a dose of 30 mg/kg, perorally administered in mice; S=significant antiarrhythmic effect; type: functional, organism-based; parameters: dose 30 mg/kg; conditions: Heart
Summary of the method: as §1

[7] = test system: Canis familiaris; experiment: Effect on ischemic arrhythmias was studied in dogs. 3 mg/kg was injected intravenously and percent sinus beats before compound administration, was reported.; type: functional, Canis lupus familiaris; conditions: route intravenous
Summary of the method: (§3)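 Conscious dogs with ischemic ventricular arrhythmias persisting for 24 h after a glass bead was inserted into a coronary artery. Compound was given iv or orally. Lead II ECG recorded continuously by telemetry. Percent sinus beats taken before and after dosing, plus duration of effect (min).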

[8] = species on record: Canis familiaris; experiment: Duration of ischemic arrhythmias in dogs determined in minutes.
[9] = test system: Canis familiaris; experiment: Effect on ischemic arrhythmias was studied in dogs. 3 mg/kg was injected intravenously and percent sinus beats after compound administration, was reported.; type: functional, Canis lupus familiaris; conditions: route intravenous
Summary of the method: as §3

[10] = Lethal dose in mice (LD50) (following i.v. dosing); conditions: mouse, in vivo, iv
[11] = species on record: Cavia porcellus; experiment: Effect on maximal follow rate showing the contractile frequencies of atria to electrical stimulation 10 min after incubating compound with right atria of guinea pig; type: functional
Summary of the method: as §2

[12] = test system: Mus musculus; experiment: Compound was evaluated for ventricular tachycardia activity in perorally administered mice, 30 min before aconitine infusion, at a dose of 10 mg/kg; S=significant antiarrhythmic effect; type: functional, organism-based; parameters: dose 10 mg/kg; conditions: Heart
Summary of the method: as §1

[13] = test system: Mus musculus; experiment: Compound was evaluated for ventricular extrasystole, 30 min before aconitine infusion, at a dose of 10 mg/kg, perorally administered in mice; S=significant antiarrhythmic effect; type: functional, organism-based; parameters: dose 10 mg/kg; conditions: Heart
Summary of the method: as §1

[14] = test system: Mus musculus; experiment: Compound was evaluated for ventricular extrasystole activity, 3 min before aconitine infusion, at a dose of 10 mg/kg, intravenously administered in mice; S=significant antiarrhythmic effect; type: functional, organism-based; parameters: dose 10 mg/kg; conditions: Heart
Summary of the method: as §1

[15] = test system: Mus musculus; experiment: Compound was evaluated for ventricular tachycardia activity in intravenously administered mice, 3 min before aconitine infusion, at a dose of 10 mg/kg; S=significant antiarrhythmic effect; type: functional, organism-based; parameters: dose 10 mg/kg; conditions: Heart
Summary of the method: as §1

[16] = test system: Canis familiaris; experiment: Effect on ischemic arrhythmias was studied in dogs, by glass bead method. 60 mg/kg was administered perorally and percent sinus beats after compound administration, was reported.; type: functional, Canis lupus familiaris; conditions: route oral
Summary of the method: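 Conscious dogs; ventricular arrhythmias induced by inserting a glass bead into a coronary artery, with marked arrhythmias persisting for 24 h. Compound given orally. Lead II ECG recorded continuously by telemetry. Percent sinus beats measured before and after dosing, and duration of effect in min recorded.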

[17] = test system: Canis familiaris; experiment: Effect on ischemic arrhythmias was studied in dogs, by glass bead method. 60 mg/kg was administered perorally and percent sinus beats before compound administration, was reported.; type: functional, Canis lupus familiaris; conditions: route oral
Summary of the method: as §3

[18] = test system: Mus musculus; experiment: Compound was evaluated for ventricular tachycardia activity in perorally administered mice, 30 min before aconitine infusion, at a dose of 30 mg/kg; S=significant antiarrhythmic effect; type: functional, organism-based; parameters: dose 30 mg/kg; conditions: Heart
Summary of the method: as §1

Row | SMILES | pA2 [1] | pA2 [2] | Decrease [5] [%] | other results
1 | C=C(c1ccccc1OCC(O)CNC(C)(C)C)n1cnc2ccccc21 (stereo not drawn) | 7.29 | 7.08 |  | Activity [3]: Anti-arrhythmic; Activity [4]: Anti-arrhythmic
2 | C=C(c1ccccc1OCC(O)CNC(C)(C)C)n1ccnc1C (stereo not drawn) | 6.97 | 6.97 | 27.1 | 
3 | C=C(c1cccc(OC)c1OCC(O)CNC(C)C)n1cnc2ccccc21 (stereo not drawn) | 6.26 | 6.41 | 22.3 | 
4 | C=C(c1c(C)ccc(C)c1OCC(O)CNC(C)C)n1ccnc1 (stereo not drawn) | 6.23 | 6.43 | 35.7 | LD50 [10]: 30.7 mg/kg; Activity [3]: Anti-arrhythmic; Activity [4]: Anti-arrhythmic
5 | C/C=C(\c1ccccc1OCC(O)CNC(C)(C)C)n1ccnc1 (stereo not drawn) | 7.19 | 7.3 | 14.5 | 
6 | C=C(c1c(C)ccc(C)c1OCC(O)CNC(C)(C)C)n1ccnc1 (stereo not drawn) | 6.36 | 6.47 | 17.1 | 
7 | C=C(c1c(Cl)ccc(Cl)c1OCC(O)CNC(C)(C)C)n1ccnc1 (stereo not drawn) | 5.27 | 5.41 | 26.3 | 
8 | CC(C)NCC(O)COc1cccc2ccccc12 (stereo not drawn) [PROPRANOLOL] |  |  |  | Activity [6]: Anti-arrhythmic; Decrease [11]: 33.5%; Activity [15]: Anti-arrhythmic; Sinus beats [16]: 51.6%; Activity [14]: Anti-arrhythmic; Sinus beats [17]: 12%
9 | C=C(c1cc(C)cc(C)c1OCC(O)CNC(C)(C)C)n1ccnc1 (stereo not drawn) | 5.55 | 6.58 | 31.8 | LD50 [10]: 15.9 mg/kg; Activity [3]: Anti-arrhythmic; Activity [4]: Anti-arrhythmic
10 | C=C(c1ccccc1OCC(O)CN1CCCC1)n1ccnc1 (stereo not drawn) | 6.13 | 6.15 | 16.7 | 
11 | C=C(c1cccc(OC)c1OCC(O)CNC(C)(C)C)n1cnc2ccccc21 (stereo not drawn) | 7.03 | 7.03 | 39.2 | LD50 [10]: 19.8 mg/kg; Activity [3]: Anti-arrhythmic; Activity [4]: Anti-arrhythmic
12 | C=C(c1ccccc1OCC(O)CN(C)C)n1ccnc1 (stereo not drawn) | 5.41 | 6.12 | 30.7 | Activity [15]: Anti-arrhythmic; LD50 [10]: 45.4 mg/kg; Activity [14]: Anti-arrhythmic
13 | C=C(c1ccccc1OCC(O)CNC(C)C)n1cnc(C(=O)OCC)c1C (stereo not drawn) | 6.15 | 6.37 |  | 
14 | C=C(c1cccc(C)c1OCC(O)CNC(C)(C)C)n1ccnc1 (stereo not drawn) | 5.81 | 5.62 | 46.6 | Activity [6]: Anti-arrhythmic; LD50 [10]: 23.1 mg/kg; Activity [3]: Anti-arrhythmic; Activity [4]: Anti-arrhythmic; Activity [18]: Anti-arrhythmic
15 | CC(C)NCC(O)COc1ccccc1Cn1cccn1 (stereo not drawn) | 7.42 | 7.54 | 28.7 | 
16 | C=C(c1ccccc1OCC(O)CNC(C)(C)C)n1cccn1 (stereo not drawn) | 8.1 | 8.01 |  | Activity [15]: Anti-arrhythmic
17 | C=C(c1cc(Cl)cc(C)c1OCC(O)CNC(C)C)n1ccnc1 (stereo not drawn) | 5.22 | 5.93 | 37.9 | LD50 [10]: 48.8 mg/kg; Activity [3]: Anti-arrhythmic; Activity [4]: Anti-arrhythmic
18 | C=C(c1c(C)c(C)cc(Cl)c1OCC(O)CNC(C)(C)C)n1ccnc1 (stereo not drawn) | 6.18 | 6.21 | 31.9 | LD50 [10]: 18.8 mg/kg; Activity [3]: Anti-arrhythmic; Activity [4]: Anti-arrhythmic

Now from value to compound, other results behind:

Row | pA2 [1] | pA2 [2] | SMILES | Decrease [5] [%] | other results
19 | 6.19 | 6.21 | C=C(c1ccc(Cl)cc1OCC(O)CNC)n1ccnc1 (stereo not drawn) | 17.8 | 
20 | 6.52 | 6.76 | C/C=C(\c1ccccc1OCC(O)CNC(C)C)n1ccnc1 (stereo not drawn) | 18.6 | 
21 | 6.24 | 6.24 | C=C(c1ccccc1OCC(O)CNC(C)C)n1ccnc1C (stereo not drawn) | 15 | 
22 | 6.2 | 6.19 | C=C(c1ccccc1OCC(O)CNC(C)C)n1ccc(=O)cc1 (stereo not drawn) | 13 | 
23 | 5.66 | 5.63 | C=C(c1cccc(Cl)c1OCC(O)CNC(C)C)n1ccnc1 (stereo not drawn) | 28.2 | 
24 | 6.3 | 6.51 | C=C(c1cc(Cl)cc(Cl)c1OCC(O)CNC(C)(C)C)n1ccnc1 (stereo not drawn) | 27.1 | 
25 | 6.12 | 6.33 | C=C(c1ccccc1OCC(O)CNC(C)C)n1cncn1 (stereo not drawn) |  | Activity [6]: Anti-arrhythmic; Activity [3]: Anti-arrhythmic; Sinus beats [7]: 9.8%; Duration [8]: 15 min; Activity [4]: Anti-arrhythmic; Sinus beats [9]: 28.3%
26 | 5.86 | 5.95 | C=C(c1ccc(Cl)cc1OCC(O)CNC(C)C)n1ccnc1 (stereo not drawn) | 26.3 | 
27 | 6.64 | 6.99 | C=C(c1cccc(OC)c1OCC(O)CNC(C)C)n1ccnc1 (stereo not drawn) | 29 | 
28 | 5.08 | 5.05 | C=C(c1c(Cl)ccc(Cl)c1OC[C@@H](O)CNC(C)C)n1ccnc1.Cl |  | Decrease [11]: 40.3%; Activity [12]: Anti-arrhythmic; Activity [13]: Anti-arrhythmic; Activity [14]: Anti-arrhythmic; Activity [4]: Anti-arrhythmic
29 | 6.76 | 6.74 | C=C(c1cc(Cl)ccc1OCC(O)CNC(C)C)n1cccn1 (stereo not drawn) | 14.3 | 
30 | 5.49 | 5.04 | C=C(c1cc(Cl)cc(C)c1OCC(O)CNC(C)(C)C)n1ccnc1 (stereo not drawn) | 27.3 | 
31 | 6.64 | 6.23 | C=C(c1cc(Cl)c(Cl)cc1OCC(O)CNC(C)C)n1ccnc1 (stereo not drawn) | 23.8 | 
32 | 7.69 | 8.01 | C=C(c1ccccc1OCC(O)CNC(C)(C)C)n1ccnc1 (stereo not drawn) | 14.1 | 
33 | 5.8 | 6.17 | C=C(c1ccccc1OCC(O)CNC(C)C)n1c(C)cnc1CC (stereo not drawn) | 9.1 | 
34 | 6.44 | 6.27 | C=C(c1c(Cl)cc(Cl)cc1OCC(O)CNC(C)C)n1ccnc1 (stereo not drawn) | 19.6 | 
35 | 5.55 | 6.31 | C=C(c1cc(C)cc(C)c1OCC(O)CNC(C)C)n1ccnc1 (stereo not drawn) | 25.9 | 
36 | 6.9 | 6.83 | CC(C)NCC(O)COc1ccccc1C(C)n1ccnc1 (stereo not drawn) | 15.6 | 
37 | 6.3 | 6.41 | C=C(c1cc(Cl)ccc1OCC(O)CNC(C)C)n1ccnc1 (stereo not drawn) | 27.1 | 
38 | 6.89 | 6.89 | C=C(c1ccccc1OCC(O)CNC(C)C)n1ccnc1 (stereo not drawn) | 27.1 | 
39 | 7.44 | 7.75 | C=C(c1ccccc1OCC(O)CNC(C)C)n1cccn1 (stereo not drawn) | 21.6 | 
40 | 4.9 | 5.19 | CC(C)=C(c1cc(Cl)ccc1OCC(O)CNC(C)C)n1ccnc1 (stereo not drawn) | 21.6 | 
41 | 4.46 | 5.19 | C=C(c1c(Cl)ccc(Cl)c1OC[C@H](O)CNC(C)C)n1ccnc1.Cl |  | Decrease [11]: 39.5%; Activity [12]: Anti-arrhythmic; Activity [3]: Anti-arrhythmic; Activity [4]: Anti-arrhythmic
42 | 6.69 | 6.66 | CC(C)NCC(O)COc1ccccc1Cn1ccnc1 (stereo not drawn) | 14.2 | 
43 | 7.19 | 7.16 | C=C(c1ccccc1OCC(O)CNC(C)C)n1cnc(C)c1 (stereo not drawn) |  | Activity [4]: Anti-arrhythmic
44 | 6.67 | 6.46 | C=C(c1ccccc1OCC(O)CNC(C)C)n1cnc2ccccc21 (stereo not drawn) | 16.8 | 
45 | 6.5 | 6.64 | C=C(c1cc(Cl)cc(Cl)c1OCC(O)CNC(C)C)n1ccnc1 (stereo not drawn) | 27.5 | 
